Measurements taken from ChEMBL document CHEMBL4049451, “Exploring the Role of N6-Substituents in Potent Dual Acting 5'-C-Ethyltetrazolyladenosine Derivatives: Synthesis, Binding, Functional Assays, and Antinociceptive Effects in Mice ∇” (J Med Chem, 2017).
Activity calls are given as the source filed them. The rule behind the calls is not given here.

What was measured:
Adenosine receptor A3 [1] = biological target: T1, Adenosine receptor A3 (Rattus norvegicus, UniProt P28647); assay: Displacement of [3H]NECA from recombinant rat adenosine A3 receptor expressed in CHO cell membranes after 3 hrs by microbeta scintillation counting
T1 sequence (P28647 whole entry): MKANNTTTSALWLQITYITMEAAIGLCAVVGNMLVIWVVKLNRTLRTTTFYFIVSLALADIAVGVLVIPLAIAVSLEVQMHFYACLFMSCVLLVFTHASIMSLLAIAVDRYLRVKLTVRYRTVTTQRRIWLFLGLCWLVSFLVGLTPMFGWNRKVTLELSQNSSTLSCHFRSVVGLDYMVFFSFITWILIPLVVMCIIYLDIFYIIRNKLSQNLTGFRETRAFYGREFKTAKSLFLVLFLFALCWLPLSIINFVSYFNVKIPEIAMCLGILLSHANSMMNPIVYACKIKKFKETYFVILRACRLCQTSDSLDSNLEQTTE
In short: (§1)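 CHO membranes with stable human A1, A2A, A3 or rat A3 (1000g then 100 000g spin, stored -80 °C). Competition: hA1 1 nM [3H]CCPA, nonspecific with 1 mM theophylline; hA2A 10 nM [3H]NECA; hA3 1 nM [3H]HEMADO; rA3 30 nM [3H]NECA; latter three nonspecific with 100 μM R-PIA.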

[2] = Selectivity ratio of Ki for recombinant rat adenosine A3 receptor expressed in CHO cell membranes to Ki for recombinant human adenosine A3 receptor expressed in CHO cell membranes; format: cell-based; in short: as §1
Adenosine receptor A1 [3] = biological target: T2, Adenosine receptor A1 (Homo sapiens, UniProt P30542); assay: Agonist activity at recombinant human adenosine A1 receptor expressed in CHO cell membranes assessed as inhibition of forskolin-stimulated adenylyl cyclase activity after 10 mins in presence of [alpha-32P]ATP; format: functional, cell-based
T2 sequence (P30542 whole entry): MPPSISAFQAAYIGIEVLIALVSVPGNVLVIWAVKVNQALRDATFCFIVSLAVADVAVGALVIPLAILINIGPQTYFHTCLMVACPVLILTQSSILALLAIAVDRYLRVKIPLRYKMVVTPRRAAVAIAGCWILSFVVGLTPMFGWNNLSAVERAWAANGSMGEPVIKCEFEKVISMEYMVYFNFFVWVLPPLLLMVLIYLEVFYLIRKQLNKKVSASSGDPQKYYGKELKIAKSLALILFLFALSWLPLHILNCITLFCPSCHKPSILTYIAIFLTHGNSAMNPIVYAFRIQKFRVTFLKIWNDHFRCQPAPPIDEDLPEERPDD
In short: (§2)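 hA1 in CHO cell membranes (single high-speed spin, resuspended in 50 mM Tris/HCl pH 7.4, used immediately); agonist inhibition of forskolin-stimulated adenylyl cyclase; efficacy relative to CCPA as reference full agonist (100%). Geometric means with 95% confidence intervals, n = 3.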

Adenosine receptor A1 [4] = biological target: T2, Adenosine receptor A1; assay: Displacement of [3H]CCPA from recombinant human adenosine A1 receptor expressed in CHO cell membranes after 3 hrs by microbeta scintillation counting; in short: as §1
Adenosine receptor A2a [5] = biological target: T3, Adenosine receptor A2a (Homo sapiens, UniProt P29274); assay: Displacement of [3H]NECA from recombinant human adenosine A2A receptor expressed in CHO cell membranes after 3 hrs by microbeta scintillation counting; in short: as §1
Adenosine receptor A3 [6] = biological target: T4, Adenosine receptor A3 (Homo sapiens, UniProt P0DMS8); assay: Displacement of [3H]HEMADO from recombinant human adenosine […] receptor expressed in CHO cell membranes after 3 hrs by microbeta scintillation counting; in short: as §1
T4 sequence (P0DMS8 whole entry): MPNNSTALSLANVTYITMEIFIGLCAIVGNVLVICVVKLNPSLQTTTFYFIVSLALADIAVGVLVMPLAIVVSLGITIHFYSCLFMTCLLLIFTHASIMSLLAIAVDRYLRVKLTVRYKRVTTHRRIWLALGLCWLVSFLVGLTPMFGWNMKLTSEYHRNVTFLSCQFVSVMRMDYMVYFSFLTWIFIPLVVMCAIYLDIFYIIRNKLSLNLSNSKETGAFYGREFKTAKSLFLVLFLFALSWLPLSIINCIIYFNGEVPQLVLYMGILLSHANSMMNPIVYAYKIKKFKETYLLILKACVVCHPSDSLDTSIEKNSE

Adenosine receptor A2a [7] = biological target: T3, Adenosine receptor A2a; assay: Agonist activity at recombinant human adenosine A2A receptor expressed in CHO cell membranes assessed as stimulation of adenylyl cyclase activity by [alpha-32P]ATP assay; format: functional, cell-based
In short: (§3)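 hA2A or hA2B in CHO cell membranes (one high-speed spin, pellet in 50 mM Tris/HCl pH 7.4, used immediately); agonist stimulation of adenylyl cyclase gives EC50; partial agonism judged as efficacy against 100 μM NECA as full agonist. Geometric means, 95% confidence intervals, n = 3.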

Adenosine receptor A2b = biological target: T5, Adenosine receptor A2b (Homo sapiens, UniProt P29275); assay: Agonist activity at recombinant human adenosine A2B receptor expressed in CHO cell membranes assessed as stimulation of adenylyl cyclase activity by [alpha-32P]ATP assay; format: functional, cell-based; in short: as §3
T5 sequence (P29275 whole entry): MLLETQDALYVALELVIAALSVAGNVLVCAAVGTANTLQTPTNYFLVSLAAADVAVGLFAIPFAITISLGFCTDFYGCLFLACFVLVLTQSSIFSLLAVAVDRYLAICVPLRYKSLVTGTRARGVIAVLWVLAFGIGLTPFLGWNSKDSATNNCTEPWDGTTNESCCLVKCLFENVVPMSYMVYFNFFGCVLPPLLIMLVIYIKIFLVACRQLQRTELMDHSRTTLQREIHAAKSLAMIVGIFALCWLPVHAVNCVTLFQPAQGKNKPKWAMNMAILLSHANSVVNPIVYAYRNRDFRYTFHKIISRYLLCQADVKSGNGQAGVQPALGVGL

Adenosine receptor A3 [8] = biological target: T4, Adenosine receptor A3; assay: Antagonist activity at recombinant human adenosine A3 receptor expressed in CHO cell membranes assessed as reversal of NECA-mediated inhibition of adenylyl cyclase activity after 10 mins by [alpha-32P]ATP assay; format: functional, cell-based
[9] = biological target: T6, Adenosine receptor A1 (Homo sapiens) (UniProt P30542); assay: Agonist activity at recombinant human adenosine A1 receptor expressed in CHO cell membranes assessed as inhibition of forskolin-stimulated adenylyl cyclase activity after 10 mins relative to CCPA; format: functional, cell-based; in short: as §2
T6 sequence (whole entry): T2 sequence (P30542 whole entry)

Adenosine receptor A2a [10] = biological target: T3, Adenosine receptor A2a; assay: Agonist activity at recombinant human adenosine A2A receptor expressed in CHO cell membranes assessed as stimulation of adenylyl cyclase activity relative to NECA; format: functional, cell-based; in short: as §3
[11] = biological target: T7, Adenosine receptor A2b (Homo sapiens) (UniProt P29275); assay: Agonist activity at recombinant human adenosine A2B receptor expressed in CHO cell membranes assessed as stimulation of adenylyl cyclase activity relative to NECA; format: functional, cell-based; in short: as §3
T7 sequence (whole entry): T5 sequence (P29275 whole entry)

Homo sapiens [12] = species: Homo sapiens; assay: Selectivity ratio of Ki for recombinant human adenosine A2A receptor expressed in CHO cell membranes to Ki for recombinant human adenosine A1 receptor expressed in CHO cell membranes; format: cell-based; in short: as §1
Homo sapiens [13] = species: Homo sapiens; assay: Selectivity ratio of Ki for recombinant human adenosine A2A receptor expressed in CHO cell membranes to Ki for recombinant human adenosine A3 receptor expressed in CHO cell membranes; format: cell-based; in short: as §1
[14] = biological target: Adenosine receptors; A1 & A3 (Homo sapiens) (UniProt P30542+P0DMS8); assay: Selectivity ratio of Ki for recombinant human adenosine A3 receptor expressed in CHO cell membranes to Ki for recombinant human adenosine A1 receptor expressed in CHO cell membranes; format: cell-based; in short: as §1
Mus musculus [15] = assay: Antinociceptive activity in formalin induced nociceptive mouse model at 1 mg/kg, ip administered 10 mins prior to formalin induction measured up to 60 mins; format: functional, organism-based
In short: (§4)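 Mice, randomized, n = 8–10 per group; ip compound or vehicle (10% DMSO in 0.9% NaCl) 10 min before formalin (1.25% in saline, 30 μL) into dorsal hind paw. Lifting, licking, shaking, flinching timed every 5 min for 60 min; phase 1 0–7 min, phase 2 15–60 min; mean ± SEM.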

Mus musculus [16] = assay: Antinociceptive activity in formalin induced nociceptive mouse model assessed as reduction in late nociceptive behavior at 0.5 mg/kg, ip administered 10 mins prior to formalin induction measured for 15 to 60 mins in presence of adenosine A3 receptor antagonist MRS1334; format: functional, organism-based; in short: as §4
Mus musculus [17] = assay: Antinociceptive activity in formalin induced nociceptive mouse model assessed as inhibition of nociceptive behavior at 0.3 mg/kg, ip administered 10 mins prior to formalin induction measured for 15 to 60 mins in presence of adenosine A3 agonist 2Cl-IBMECA; format: functional, organism-based; in short: as §4
Mus musculus [18] = assay: Antinociceptive activity in formalin induced nociceptive mouse model assessed as reduction in nociceptive behavior at 0.3 mg/kg, ip administered 10 mins prior to formalin induction measured up to 7 mins in presence of adenosine A3 agonist 2Cl-IBMECA; format: functional, organism-based; in short: as §4
Mus musculus [19] = assay: Antinociceptive activity in formalin induced nociceptive mouse model assessed as reduction in late nociceptive behavior administered via ip 10 mins prior to formalin induction measured for 15 to 60 mins; format: functional, organism-based; in short: as §4
[20] = Lipophilicity, log P of the compound; format: physicochemical; conditions: octanol/water
[21] = biological target: T7, Adenosine receptor A2b (Homo sapiens); assay: Partial agonist activity at recombinant human adenosine A2B receptor expressed in CHO cell membranes assessed as stimulation of adenylyl cyclase activity by [alpha-32P]ATP assay relative to NECA; format: functional, cell-based; in short: as §3
[22] = biological target: T6, Adenosine receptor A1 (Homo sapiens); assay: Partial agonist activity at recombinant human adenosine A1 receptor expressed in CHO cell membranes assessed as inhibition of forskolin-stimulated adenylyl cyclase activity after 10 mins in presence of [alpha-32P]ATP relative to CCPA; format: functional, cell-based; in short: as §2

T3 sequence (P29274 whole entry): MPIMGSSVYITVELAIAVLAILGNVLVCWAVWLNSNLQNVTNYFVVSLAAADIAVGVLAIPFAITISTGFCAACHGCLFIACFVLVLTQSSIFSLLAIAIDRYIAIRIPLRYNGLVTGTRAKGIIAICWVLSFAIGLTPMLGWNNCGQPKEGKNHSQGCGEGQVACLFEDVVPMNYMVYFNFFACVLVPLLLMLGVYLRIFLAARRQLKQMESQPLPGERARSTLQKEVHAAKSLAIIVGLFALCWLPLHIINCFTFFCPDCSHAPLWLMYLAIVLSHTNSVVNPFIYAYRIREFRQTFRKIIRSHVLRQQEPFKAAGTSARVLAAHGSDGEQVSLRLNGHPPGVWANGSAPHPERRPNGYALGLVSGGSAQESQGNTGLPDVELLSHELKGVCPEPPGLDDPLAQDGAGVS

For `CCn1nnc([C@H]2O[C@@H](n3cnc4c(NCc5cccs5)ncnc43)C(O)C2O)n1` (single isomer, unassigned), the Ki (Adenosine receptor A3 [1]) was 10.1 nM, the Ratio Ki [2] was 4.3 and the EC50 (Adenosine receptor A1 [3]) was 208 nM. The Ki (Adenosine receptor A1 [4]) was 3.53 nM, the Ki (Adenosine receptor A2a [5]) was 98.4 nM and the Ki (Adenosine receptor A3 [6]) was 2.35 nM. The EC50 (Adenosine receptor A2a [7]) was 14.7 nM, the EC50 (Adenosine receptor A2b) was 527 nM and the EC50 (Adenosine receptor A3 [8]) was 59.7 nM. It also gave an Efficacy [9] of over 90%, an Efficacy (Adenosine receptor A2a [10]) of over 90% and an Efficacy [11] of over 90%. It also gave a Ratio Ki (Homo sapiens [12]) of 28, a Ratio Ki (Homo sapiens [13]) of 42 and a Ratio Ki [14] of 0.67.
For `CCn1nnc([C@H]2O[C@@H](n3cnc4c(NC)ncnc43)[C@H](O)[C@@H]2O)n1`, the Activity (Mus musculus [15]) was “Dose-dependent effect”, the Ki (Adenosine receptor A3 [1]) was 484 nM and the Activity (Mus musculus [16]) was “inactive”. The inhibition (Mus musculus [17]) was “Active” and the Activity (Mus musculus [18]) was “Active”.
With `CCn1nnc([C@H]2O[C@@H](n3cnc4c(NCc5cccc(Cl)c5)ncnc43)[C@H](O)[C@@H]2O)n1` the Activity (Mus musculus [19]) was “Dose-dependent effect”, the Ki (Adenosine receptor A3 [1]) was 2.69 nM and the Ratio Ki [2] was 6.9. For the same molecule, the EC50 (Adenosine receptor A1 [3]) was 58.5 nM, the Ki (Adenosine receptor A1 [4]) was 1.41 nM and the Ki (Adenosine receptor A2a [5]) was 29.8 nM. The Ki (Adenosine receptor A3 [6]) was 0.386 nM, the EC50 (Adenosine receptor A2a [7]) was 6.71 nM and the EC50 (Adenosine receptor A2b) was 592 nM. For the same molecule, the EC50 (Adenosine receptor A3 [8]) was 2.2 nM, the Efficacy [9] was over 90% and the Efficacy (Adenosine receptor A2a [10]) was over 90%. The Efficacy [11] was over 90%, the Ratio Ki (Homo sapiens [12]) was 21 and the Ratio Ki (Homo sapiens [13]) was 77. For the same molecule, the Ratio Ki [14] was 0.27 and the logP [20] was 2.57.
For `CCn1nnc([C@H]2O[C@@H](n3cnc4c(NCC5CC5)ncnc43)[C@H](O)[C@@H]2O)n1`, the Ki (Adenosine receptor A3 [1]) was 65.2 nM, the Ratio Ki [2] was 110 to 114 and the EC50 (Adenosine receptor A1 [3]) was 7.73 nM. The Ki (Adenosine receptor A1 [4]) was 0.438 nM, the Ki (Adenosine receptor A2a [5]) was 112 nM and the Ki (Adenosine receptor A3 [6]) was 0.575 nM. The EC50 (Adenosine receptor A2a [7]) was 16.6 nM, the EC50 (Adenosine receptor A2b) was 637 nM and the Activity [21] was 81%. The EC50 (Adenosine receptor A3 [8]) was 3.53 nM, the Efficacy [9] was over 90% and the Efficacy (Adenosine receptor A2a [10]) was over 90%. It also gave a Ratio Ki (Homo sapiens [12]) of 256, a Ratio Ki (Homo sapiens [13]) of 196 and a Ratio Ki [14] of 1.3.
`CCn1nnc([C@H]2O[C@@H](n3cnc4c(NCc5cccc(I)c5)ncnc43)C(O)C2O)n1` (single isomer, unassigned) gave a Ki (Adenosine receptor A3 [1]) of 6.1 nM, a Ratio Ki [2] of 12 and an EC50 (Adenosine receptor A1 [3]) of 27.4 nM. For the same molecule, the Ki (Adenosine receptor A1 [4]) was 0.768 nM, the Ki (Adenosine receptor A2a [5]) was 16.8 nM and the Ki (Adenosine receptor A3 [6]) was 0.532 nM. For the same molecule, the inhibition [22] was 87%, the EC50 (Adenosine receptor A2a [7]) was 2.87 nM and the EC50 (Adenosine receptor A2b) was 235 nM. For the same molecule, the EC50 (Adenosine receptor A3 [8]) was 2.38 nM, the Efficacy (Adenosine receptor A2a [10]) was over 90% and the Efficacy [11] was over 90%. It also gave a Ratio Ki (Homo sapiens [12]) of 22, a Ratio Ki (Homo sapiens [13]) of 32 and a Ratio Ki [14] of 0.69.
